Results on one compound are retold here after ChEMBL document CHEMBL4406851, “Design, synthesis and biological evaluation of cinnamic acid derivatives with synergetic neuroprotection and angiogenesis effect” (Eur J Med Chem, 2019).

Molecules are shown by their SMILES. Calls of active or inactive are those of the source. The calls are words filed in the database; no cut-off is given here.

Test [1] has as its system SH-SY5Y. The test is described as follows: Inhibition of H2O2-induced apoptosis in human SH-SY5Y cells assessed as necrotic cells at 3.13 uM preincubated for 24 hrs followed by H2O2 addition measured after 4 hrs by Annexin V-FITC/propidium iodide staining based flow cytometry (reference value: 0.9 %). In kind it is functional. Further details: scale not given: the % may be the effect or the level left. The method in brief: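 Cells were seeded at 3.5×10^4 cells/mL in 6-well plates at 37 °C, 5% CO2. Compound was added at three concentrations for 24 h, then H2O2 (4.8 mM stock solution) to model and drug wells for 4 h. Cells were collected, washed in cold PBS and resuspended in annexin-binding buffer. Staining was annexin V-FITC 10 min, then PI 5 min, in the dark, followed by flow cytometry with quadrant gating.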
(In general: A flow cytometer gives signals particle by particle.)

In another test the test system is HBMEC-2. The test is described as follows: Protection against H2O2-induced apoptosis in human HBMEC2 cells assessed as increase in cell number preincubated for 24 hrs followed by H2O2 addition measured after 4 hrs by DAPI staining based inverted phase contrast microscopic analysis. Type of test: functional. Summed up:
(§1)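 Cells at 3.5×10^4 cells/mL in 24-well plates were pretreated 24 h with compound at three concentrations, then H2O2 (4.8 mM stock) for 4 h. After PBS washes, cells were fixed in 4% paraformaldehyde/70% cold ethanol for 10 min. Staining was 6% Giemsa or DAPI for 5 min in the dark. Random fields were photographed at 200× by microscope, alongside control and model groups.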

The test system of test [2] is SH-SY5Y. Nature of the test: Protection against H2O2-induced apoptosis in human SH-SY5Y cells assessed as reduction in cell disruption at 1.56 to 6.25 uM preincubated for 24 hrs followed by H2O2 addition measured after 4 hrs by Giemsa staining based inverted phase contrast microscopic analysis. Type of test: functional. Summed up: as §1
In the next test the test system is Chorioallantoic membrane. Nature of the test: Induction of angiogenesis in chicken chorioallantoic membrane assessed as increase in microvessel formation at 1 mg/ml measured after 48 hrs by dissecting microscopic analysis. The conditions noted are these: Gallus gallus. Type of test: functional, cell membranes. Summed up: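 Fertile eggs were incubated 7 days at 37 °C and 60% humidity. A small window was opened at one end and the membrane was wetted with a drop of sterile saline. Test solution (0.5, 1 or 2 mg/mL) was applied to the allantoic membrane, with PBS for controls. After 48 h the membrane was separated from the shell, then viewed and photographed under a dissecting microscope.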

Turning to `COc1cc(CNC(=O)/C=C/c2cc(OC)c(OC)cc2OC)ccc1O`, the Activity in the test on SH-SY5Y [1] was 0.1%; in the test with HBMEC-2, “Dose-dependent effect”. Besides, the outcome with SH-SY5Y [2] and with Chorioallantoic membrane was Active.
